According to ChEMBL document CHEMBL1132422, “Synthesis and evaluation of 2-amino-9-(1, 3-dihydroxy-2-propoxymethyl)- 6-fluoropurine mono- and diesters as potential prodrugs of ganciclovir” (J Med Chem, 1999):
Converted amounts (≈) assume the structure as drawn.

What was measured:
[1] = Compound was tested for its half life period at pH 8.0 using Sodium phosphate buffer; type: ADME
Outline: (§1)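 Compound incubated in buffer (HCl/NaCl at pH 1.2; sodium phosphate at pH 6.0, 7.4, 8.0), sampled and analysed by C18 reversed-phase HPLC. Gradient: 10 min 100% 0.1% phosphoric acid, 25 min linear to 45% of 80% MeCN/0.1% phosphoric acid, then 4 min isocratic, at 1 mL/min. UV detection at 245 nm. Half-life derived from remaining parent compound.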

[2] = Compound was tested for its half life period at pH 6.0 using Sodium phosphate buffer; type: ADME; outline: as §1
[3] = Compound was tested for its half life period at pH 1.2 using HCl/NaCl buffer; type: ADME; outline: as §1
Human betaherpesvirus 5 = assay: In vitro antiviral (HCMV-AD169) activity of the compound (Concentration required to reduce 50% of the plaques) determined by plaque reduction assay.; type: functional, cell-based; settings: Human betaherpesvirus 5, AD169, HEL 299
Outline: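 Confluent cells infected with about 50 PFU HCMV AD-169 per well, 1 h adsorption at 37 °C, 5% CO2. Inoculum replaced with EMEM containing 2% FBS, 1% methyl cellulose and compound at various concentrations. After 10 days, plaques fixed in methanol, stained with crystal violet and counted. EC50 from probit dose-response; quadruplicate, repeated twice.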

[4] = Compound was tested for its half life period at pH 7.4 using Sodium phosphate buffer; type: ADME; outline: as §1
[5] = Compound was tested for solubility in water at 25 degree C; type: ADME; settings: read-out: S
Outline: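 Saturated aqueous solution of compound; UV absorbance at 245 nm compared against a standard curve to give solubility.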

Rattus norvegicus = assay: Total amount of Ganciclovir recovered in the urine over a 48 hr period after an oral dose of 0.1 mmol/kg to male SD rat; type: functional
Outline: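 Single oral dose of 0.1 mmol/kg given to two male Sprague-Dawley rats (200-250 g). Urine collected for 48 h in metabolic cages, and total ganciclovir measured by C18 reversed-phase HPLC.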

HEL 299 = assay: In vitro cytotoxicity of the compound (Concentration required to reduce OD value by 50%) in human embryonic lung fibroblast(HEL 299) cells determined by MTT assay.; type: functional
Outline: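 HEL 299 cells seeded at 1 × 10^4 cells/well in EMEM and grown 24 h, then exposed to compound at various concentrations for 4 days at 37 °C, 5% CO2. MTT added for 4 h, formazan dissolved in DMSO, OD read at 540 nm. CC50 from probit dose-response; quadruplicate, repeated twice.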

Row | Structure (SMILES) | half-life [1] [h] | half-life [2] [days] | half-life [3] [h] | EC50 (Human betaherpesvirus 5) [µM] | half-life [4] [h] | solubility [5] [µg/mL] | Ganciclovir recovered in urine over 48 h (% of dose) (Rattus norvegicus) [%] | CC50 (HEL 299) [µM] | Dose (Rattus norvegicus) [%]
1 | Nc1nc(F)c2ncn(COC(CO)CO)c2n1 | 720 | 107 | 1.03 | > 100 | 1660 | 11300 (≈ 43.9 mM) | 8 | > 100 | 
2 | CCC(=O)OCC(COC(=O)CC)OCn1cnc2c(F)nc(N)nc21 | 48 | 35 | 1.38 | > 100 | 168 | 700 (≈ 1.9 mM) | 35 | > 100 | 
3 | CCC(=O)OCC(CO)OCn1cnc2c(F)nc(N)nc21 (configuration not stated) | 168 | 37 | 1 | > 100 | 408 | 19000 (≈ 60.6 mM) |  | > 100 | 39
4 | CC(C)C(=O)OCC(CO)OCn1cnc2c(F)nc(N)nc21 (configuration not stated) | 336 | 56 | 1.08 | > 100 | 768 | 5700 (≈ 17.4 mM) | 45 | > 100 | 
5 | Nc1nc2c(ncn2COC(CO)CO)c(=O)[nH]1 [GANCICLOVIR] |  |  |  | 0.63 |  | 4300 (≈ 16.8 mM) | 3 | > 100 | 
6 | CC(C)OCC(COC(C)C)OCn1cnc2cnc(N)nc21 [ROCICLOVIR] |  |  |  |  |  |  | 14 |  | 

Further lines, with some results ahead:

Row | half-life [1] [h] | half-life [2] [days] | half-life [3] [h] | EC50 (Human betaherpesvirus 5) [µM] | half-life [4] [h] | solubility [5] [µg/mL] | Structure (SMILES) | Ganciclovir recovered in urine over 48 h (% of dose) (Rattus norvegicus) [%] | CC50 (HEL 299) [µM] | Dose (Rattus norvegicus) [%]
7 | 120 | 29 | 1.23 | > 100 | 168 | 400 (≈ 1.01 mM) | CC(C)C(=O)OCC(COC(=O)C(C)C)OCn1cnc2c(F)nc(N)nc21 | 42 | > 100 | 
8 | 288 | 51 | 1.15 | > 100 | 504 | 19400 (≈ 59.3 mM) | CCCC(=O)OCC(CO)OCn1cnc2c(F)nc(N)nc21 (configuration not stated) | 41 | > 100 | 
9 | 72 | 30 | 1.03 | > 100 | 192 | 4200 (≈ 12.3 mM) | CC(=O)OCC(COC(C)=O)OCn1cnc2c(F)nc(N)nc21 | 41 | > 100 | 
10 | 168 | 56 | 1.02 | > 100 | 336 | 44400 (≈ 148 mM) | CC(=O)OCC(CO)OCn1cnc2c(F)nc(N)nc21 (configuration not stated) | 29 | > 100 | 
11 | 96 | 39 | 1.08 | > 100 | 264 | 600 (≈ 1.51 mM) | CCCC(=O)OCC(COC(=O)CCC)OCn1cnc2c(F)nc(N)nc21 | 35 | > 100 | 
